Laboratory results taken from ChEMBL document CHEMBL3120138, “Glucocorticoid receptor modulators informed by crystallography lead to a new rationale for receptor selectivity, function, and implications for structure-based design” (J Med Chem, 2014).

Experiments:
[1] = biological target: T1, Androgen receptor (Homo sapiens, UniProt P10275); assay: Displacement of [3H]-methyltrienolone from human androgen receptor expressed in HEK293 cells; format: cell-based
T1 sequence (P10275 whole entry): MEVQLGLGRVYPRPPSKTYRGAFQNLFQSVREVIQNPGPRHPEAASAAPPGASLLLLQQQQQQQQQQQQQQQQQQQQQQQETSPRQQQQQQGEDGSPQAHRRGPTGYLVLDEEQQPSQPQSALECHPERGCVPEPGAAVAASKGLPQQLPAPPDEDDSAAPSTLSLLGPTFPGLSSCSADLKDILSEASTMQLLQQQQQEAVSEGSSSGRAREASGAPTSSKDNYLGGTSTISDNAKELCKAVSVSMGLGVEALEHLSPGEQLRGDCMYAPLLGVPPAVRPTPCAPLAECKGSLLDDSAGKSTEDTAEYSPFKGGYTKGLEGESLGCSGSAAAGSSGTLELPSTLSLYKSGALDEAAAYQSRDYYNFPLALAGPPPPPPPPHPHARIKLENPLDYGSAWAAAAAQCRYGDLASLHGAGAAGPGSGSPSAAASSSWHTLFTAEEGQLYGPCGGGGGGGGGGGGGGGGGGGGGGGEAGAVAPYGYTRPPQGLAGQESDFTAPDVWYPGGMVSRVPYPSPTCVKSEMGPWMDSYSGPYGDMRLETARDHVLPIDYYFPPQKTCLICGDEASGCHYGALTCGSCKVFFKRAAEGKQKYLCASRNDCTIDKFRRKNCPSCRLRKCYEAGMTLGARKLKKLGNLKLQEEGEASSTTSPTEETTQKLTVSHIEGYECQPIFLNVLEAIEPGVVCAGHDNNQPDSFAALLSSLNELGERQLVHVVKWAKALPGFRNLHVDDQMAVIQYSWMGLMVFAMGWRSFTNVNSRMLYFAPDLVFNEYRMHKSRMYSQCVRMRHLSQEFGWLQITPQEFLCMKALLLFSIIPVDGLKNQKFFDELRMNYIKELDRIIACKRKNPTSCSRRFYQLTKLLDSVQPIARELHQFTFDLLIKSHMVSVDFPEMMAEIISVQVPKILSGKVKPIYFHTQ

[2] = Antiinflammatory activity in human CCD-39SK cells assessed as inhibition of IL-1beta-induced IL-6 production incubated for 60 mins prior to IL-1beta induction measured after 24 hrs; format: functional, cell-based
Summary of the method: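 CCD-39SK fibroblasts (20 000/well) were grown in MEM with 2% charcoal/dextran-treated FBS. Cells were pretreated with compound for 60 min, then stimulated with rhIL-1β (1 ng/mL final) for 24 h at 37 °C. IL-6 in clarified supernatant was measured. […] Ten-point half-log dilutions were used, each in triplicate.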

[3] = biological target: T2, Mineralocorticoid receptor (Homo sapiens, UniProt P08235); assay: Displacement of [3H]-aldosterone from human mineralocorticoid receptor expressed in HEK293 cells; format: cell-based
T2 sequence (P08235 whole entry): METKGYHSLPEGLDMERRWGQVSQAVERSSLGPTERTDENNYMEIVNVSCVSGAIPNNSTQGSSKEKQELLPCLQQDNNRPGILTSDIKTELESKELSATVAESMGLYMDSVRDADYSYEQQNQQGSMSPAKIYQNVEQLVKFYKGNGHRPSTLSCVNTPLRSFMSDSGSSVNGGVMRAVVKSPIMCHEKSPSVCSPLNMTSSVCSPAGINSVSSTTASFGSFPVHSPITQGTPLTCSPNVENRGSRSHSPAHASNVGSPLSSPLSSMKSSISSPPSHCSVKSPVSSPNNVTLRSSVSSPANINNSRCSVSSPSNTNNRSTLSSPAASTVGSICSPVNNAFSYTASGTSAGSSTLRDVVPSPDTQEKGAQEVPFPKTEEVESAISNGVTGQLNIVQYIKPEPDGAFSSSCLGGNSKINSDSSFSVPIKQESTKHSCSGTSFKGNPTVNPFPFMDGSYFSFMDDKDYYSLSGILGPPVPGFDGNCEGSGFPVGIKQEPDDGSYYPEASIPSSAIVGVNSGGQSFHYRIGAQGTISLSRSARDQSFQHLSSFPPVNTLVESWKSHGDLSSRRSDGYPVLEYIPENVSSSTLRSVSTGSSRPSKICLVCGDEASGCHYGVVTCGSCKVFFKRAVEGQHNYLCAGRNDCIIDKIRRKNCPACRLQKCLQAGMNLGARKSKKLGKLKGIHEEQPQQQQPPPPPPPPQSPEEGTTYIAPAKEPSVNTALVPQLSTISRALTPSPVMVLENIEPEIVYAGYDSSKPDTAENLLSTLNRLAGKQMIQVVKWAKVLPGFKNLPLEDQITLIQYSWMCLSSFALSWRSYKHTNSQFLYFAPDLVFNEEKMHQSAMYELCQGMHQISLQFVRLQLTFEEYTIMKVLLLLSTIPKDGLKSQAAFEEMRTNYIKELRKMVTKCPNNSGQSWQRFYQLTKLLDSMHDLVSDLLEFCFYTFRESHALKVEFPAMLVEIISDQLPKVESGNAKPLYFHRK
Summary of the method: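 Competition binding used lysates of HEK293 cells overexpressing the human receptor. The tracer was ³H-aldosterone for MR and ³H-methyltrienolone for PR. Competitor was tested from 0.01 nM to 10 μM. IC50 was converted to Ki by Cheng–Prusoff. Values are means of at least three experiments, each run in triplicate.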

[4] = biological target: T3, Glucocorticoid receptor (Homo sapiens, UniProt P04150); assay: Displacement of [3H]-dexamethasone from human glucocorticoid receptor expressed in HEK293 cells; format: cell-based
T3 sequence (P04150 whole entry): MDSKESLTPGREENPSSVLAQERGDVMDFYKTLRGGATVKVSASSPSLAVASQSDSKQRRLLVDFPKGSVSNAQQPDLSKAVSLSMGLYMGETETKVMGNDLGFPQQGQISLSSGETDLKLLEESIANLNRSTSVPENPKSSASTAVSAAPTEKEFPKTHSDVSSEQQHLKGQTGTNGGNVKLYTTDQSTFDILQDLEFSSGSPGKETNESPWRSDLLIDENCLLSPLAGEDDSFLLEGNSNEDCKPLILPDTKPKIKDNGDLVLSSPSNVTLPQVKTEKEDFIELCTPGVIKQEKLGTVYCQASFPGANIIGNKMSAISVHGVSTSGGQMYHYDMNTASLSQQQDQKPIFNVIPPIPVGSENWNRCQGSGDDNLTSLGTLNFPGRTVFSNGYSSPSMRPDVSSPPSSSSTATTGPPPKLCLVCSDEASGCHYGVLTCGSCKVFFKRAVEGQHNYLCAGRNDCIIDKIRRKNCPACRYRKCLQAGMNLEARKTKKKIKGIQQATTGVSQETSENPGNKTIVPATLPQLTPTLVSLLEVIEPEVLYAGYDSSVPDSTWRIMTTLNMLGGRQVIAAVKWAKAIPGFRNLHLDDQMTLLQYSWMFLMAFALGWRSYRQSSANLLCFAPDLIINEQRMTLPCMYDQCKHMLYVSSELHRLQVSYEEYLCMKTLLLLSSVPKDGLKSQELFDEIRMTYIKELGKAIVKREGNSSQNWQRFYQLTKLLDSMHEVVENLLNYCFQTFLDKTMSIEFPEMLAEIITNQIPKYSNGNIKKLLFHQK

Row | Ki [1] | IC50 [2] | Ki [3] | Ki [4] | SMILES
1 | 239 nM | 4.38 nM | 6.1 nM | 0.268 nM | CC/C(=C1\c2ccccc2OCc2cccc(OC)c21)c1cccc(NS(C)(=O)=O)c1
2 | 9.74 nM | 4.8 nM | 0.967 nM | 0.146 nM | CC/C(=C1/c2ccccc2COc2ccccc21)c1cccc(NS(C)(=O)=O)c1
3 | 418 nM | 75.9 nM | 2.48 nM | 0.226 nM | CS(=O)(=O)Nc1cccc(C=C2c3ccccc3CCc3ccccc32)c1
4 | 5.98 nM | 9.32 nM | 0.342 nM | 0.257 nM | C/C(=C1/c2ccccc2COc2ccccc21)c1cccc(NS(C)(=O)=O)c1
